# Screens as filed in PubChem BioAssay.
# Compounds with a hit are over-represented: about 3.9% of the library has one in this group of screens.
# OX1R antag-1: OX1R (human) antagonism. actives 1.8% (n = 330,000). O43613. OX1R-expressing cells, FRET antagonist read-out. inhibition, % at 6.6 µM. AID 485270; in the data active means inhibition mostly above about 38%, no sharp cut-off; inactive means mostly below about 40%;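 further: 0% = agonist challenge alone and 100% = reference antagonist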
# Target sequence (O43613 whole entry, looked up): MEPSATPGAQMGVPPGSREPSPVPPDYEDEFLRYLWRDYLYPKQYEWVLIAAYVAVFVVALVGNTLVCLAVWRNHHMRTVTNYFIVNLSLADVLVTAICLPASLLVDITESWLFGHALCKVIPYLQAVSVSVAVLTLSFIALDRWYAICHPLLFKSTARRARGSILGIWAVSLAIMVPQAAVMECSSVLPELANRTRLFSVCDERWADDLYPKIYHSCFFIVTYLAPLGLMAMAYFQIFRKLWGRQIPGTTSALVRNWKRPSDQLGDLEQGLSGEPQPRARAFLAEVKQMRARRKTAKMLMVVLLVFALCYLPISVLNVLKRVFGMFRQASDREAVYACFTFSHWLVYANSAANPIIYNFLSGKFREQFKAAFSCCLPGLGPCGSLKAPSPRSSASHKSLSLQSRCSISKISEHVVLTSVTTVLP
# TAAR1 antag: antagonists of human TAAR1; inhibition, % at 3 µM; CHO RD-HGA16 TAAR1, Fluo-8 calcium fluorescence, antagonist; Q96RJ0; AID 624466; actives 1.5% (n = 360,000);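 active means inhibition above a per-plate cutoff, the mean inhibition of test compounds on that plate plus 3 SD, cut at about 49% in these data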;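 further: 0% = DMSO plus EC80 beta-PEA response and 100% = DMSO alone without agonist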
#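 Assay system: CHO-derived RD-HGA16 cells stably expressing human TAAR1 plus Gα16. Timing: 140 s kinetic read after compound, 140 s after agonist. Technique: kinetic Fluo-8 calcium fluorescence measurement. Measure: % inhibition of agonist calcium response.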
# OX1R antag-2: human HCRTR1 antagonism; inhibition, % at 5 µM; CHO/OX1R cells, Fluo-8 calcium fluorescence, orexin A; actives 0.43% (n = 330,000); AID 434989; O43613;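 active means inhibition above its plate's threshold, mean inhibition of all tested compounds on the plate plus 3 SD, cut at about 37% in these data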;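 further: 0% = orexin A challenge wells and 100% = SB-334867-A antagonist wells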
# TAAR1 ag: agonists of human TAAR1 | Q96RJ0 | CHO RD-HGA16 TAAR1, Fluo-8 calcium fluorescence; vehicle wells 0%, saturating PEA agonist 100% | activation, % at 3 µM | actives 0.99% (n = 360,000);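 active means activation above the mean activation of all test compounds in the run plus 3 SD, cut at about 38% in these data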
#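 Benchmarks: low control DMSO, high control PEA (EC100); System: CHO RD-HGA16 cells carrying human TAAR1 plus Gα16; Detection: Fluo-8 fluorescence, 5 s baseline then 140 s kinetic read; Schedule: 17-24 h plating, Fluo-8 75 min 37 °C, 30 min RT; Read-out basis: % activation from peak over basal fluorescence ratio, DMSO-to-PEA scaled.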
# CHO parental Ca: signal in parental CHO cells, OX1R antagonist counter-screen | parental CHO-K1, ATP-induced calcium, Fluo-8 fluorescence | inhibition, % at 5.6 µM | actives 0.63% (n = 330,000) | AID 463079;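 active means inhibition above that plate's mean sample inhibition plus 3 SD, cut at about 26% in these data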;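 further: 0% = ATP-challenged DMSO wells and 100% = DMSO wells without ATP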
#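 Assay system: parental CHO cells; Read-out basis: percent inhibition of ATP-evoked calcium rise, normalized to controls; Benchmarks: ATP and no-ATP DMSO wells; Compound dosing: single nominal dose of 5.6 µM per compound; Signal: Fluo-8 calcium dye fluorescence; Also added: ATP as calcium-mobilizing challenge; Repeats: singlicate.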
# An asterisk follows results filed as active; . = no result given.
SMILES,OX1R antag-1,TAAR1 antag,OX1R antag-2,TAAR1 ag,CHO parental Ca
CCCC(NC(=O)C(C)NC(=O)CO/N=C1\C=C2CCC3C4CCC(C(C)=O)[C@@]4(C)CCC3[C@@]2(C)CC1)C(=O)O (stereo not given in full),.,-5,.,2,.
CCCCOCC1CN(CCCC)S(=O)(=O)c2c(cccc2N2CCCCC2)O1 (stereo not given),.,-16,.,-1,.
Cc1nn(CCN)c(C)c1Cl,18,58*,1,91*,10
Cc1ccccc1-n1nc2c(c1NC(=O)c1cc3ccccc3oc1=O)CS(=O)(=O)C2,9,29,-6,14,-7
Cc1ccc(C)c(S(=O)(=O)/N=C2\C=C(NS(=O)(=O)c3ccccc3)C(=O)c3ccccc32)c1,37,16,-14,-2,-16
CCCC1NC(=O)c2cc3ccccc3cc2-n2c1nc1ccc(F)cc1c2=O (stereo not given),.,15,.,4,.
CCOc1ccc(OCCC(=O)N(CCOC)c2c(N)n(Cc3ccccc3)c(=O)[nH]c2=O)cc1,.,-15,.,1,.
O=C(/C=C/c1ccc([N+](=O)[O-])s1)N1CCN(c2ccccc2)CC1,5,-12,5,-2,-4
O=C(OC(C(=O)NCc1ccc2c(c1)OCO2)c1ccncc1)c1ccc(Cl)nc1 (stereo not given),6,-12,-28,4,-14
c1ccc2c(C[C@@H]3CNCCN3CC3CCCCC3)cccc2c1,8,-1,-19,41*,3
CC(C)(C)[C@H]1COC(=O)[C@@H](Cc2ccc(F)cc2)CC/C=C/C[C@@H](CC(=O)N[C@@H](CO)Cc2ccccc2)C(=O)N1,20,52*,13,19,-27
COc1cc(/C=N/NC(=O)c2cc3ccccc3[nH]2)ccc1O,46*,19,16,5,-7
O=S(=O)(c1cc(F)ccc1F)N1CCN(c2ncnc3ccccc23)CC1,26,37,45*,11,49*
O=C(CC1SC(=Nc2ccccc2)N(CCO)C1=O)Nc1ccccc1 (stereo not given),4,6,-10,3,-12
CCC(C)(C)n1nnnc1C(c1ccccc1)N1CCc2ccccc2C1 (stereo not given),7,12,-18,13,-4
COc1ccc(CN(C(=O)CSc2nnc(-c3ccccc3C)o2)c2ccc(F)cc2)cc1,48,44,-16,9,-21
Cc1cc(N2CCN(CC(C)(C)O)C[C@H]2C)ccc1N1CCN(Cc2ccccc2)[C@@H](C)C1,.,-24,.,2,.
O=C(Nc1ccc(Cl)c(Cl)c1)OCc1cccnc1,75*,4,40,14,76*
Cn1c(N)c(-c2ccccc2)c2ccc([N+](=O)[O-])cc2c1=O,32,40,53*,31,43*
O=C(O)c1cccc(CSc2nc(-c3ccc(Cl)cc3)cc(C(F)(F)F)n2)c1,21,54*,35,5,12
Cc1ccc(NC(=O)c2ccc3c(c2)C(=O)N(CC2CCCO2)C3=O)cc1C (stereo not given),31,24,-23,7,-19
O=C(COC(=O)c1cc([N+](=O)[O-])ccc1N1CCOCC1)c1ccccc1Cl,25,15,2,1,-23
CC(C)(C)OC(=O)NCCCCCNC(=O)c1[nH]cnc1C(=O)N[C@@H](Cc1ccccc1)C(=O)OC(C)(C)C,3,.,41,.,40*
O=C(Nc1cc([N+](=O)[O-])ccc1N1CCCC1)c1ccco1,65*,-6,-13,-1,-7
CC(C)(C)c1nc(NC(=O)Nc2ccccc2)sc1Br,24,24,60*,10,47*
COc1ccccc1-c1c(C)oc2cc(OCC(=O)OCc3ccccc3)ccc2c1=O,15,42,3,4,7
O=C(CCC(=O)N1CCOCC1)NCCc1ccc(Cl)cc1Cl,18,-16,-11,4,-7
C=C[C@]1(C)C=C2C(=O)[C@@]3(O)OC(=O)[C@@]4(CCCC(C)(C)[C@H]34)[C@@]2(O)CC1,.,-6,.,28,.
